Assay results from PubChem BioAssay AID1296 (Columbia University Molecular Screening Center, 2008).
About 1,000 (0.77%) of roughly 130,000 compounds were called active. About 1% were inconclusive and are not listed.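 Rule for the calls: active = activation at 2 µM above a set limit, confirmed on inspection of the cell images; inconclusive = above the set limit but not confirmed on image inspection; inactive = the rest.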 Only a selection was taken, and actives are over-represented in it overall.

Assay: insulin gene promoter stimulation in islet cells – imaging, TRM-6 cells, eGFP reporter, cell count, primary screen (AID 1296);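 for activation: share of cells whose green reporter signal exceeds an intensity cutoff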
Settings: at 2 µM; activation: stronger effect = higher value; normalized cell count: measured here: cell count (toxicity)
How it was run: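 System: human fetal islet-derived TRM-6 cells with tamoxifen-inducible insulin promoter–eGFP reporter; input: seeding density of 1,000 cells per well; buffer or medium: Low-glucose (5.5 mM) medium with tamoxifen; incubation: compound exposure 48 h, 37 °C; measured by: high-content imaging of fixed cells with Hoechst nuclear stain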

| SMILES | activation | normalized cell count |
| --- | --- | --- |
| CC(=O)c1c(C)n(C(C)C)c2ccc(O)cc12 | 269% (inactive) | 65.5% |
| O=C(COc1ccc2ccccc2c1)N1CCN(Cc2ccncc2)CC1 | 1.82% (inactive) | 106% |
| Cc1ccc(N2C(=O)NC(=O)C(CCc3ccncc3)(Cc3cccc(Cl)c3Cl)C2=O)cc1 (stereo not given) | 169% (inactive) | 113% |
| Cc1nn(Cc2ccccc2Cl)c(Cl)c1C(=O)OC(C(=O)NC(N)=O)C(C)C (stereo not given) | 6.67% (inactive) | 71.1% |
| COC(=O)CN1C(=O)C2(C(C(=O)OC)=C(N)Oc3ccccc32)C2=C1CC(C)(C)CC2=O (stereo not given) | -6.67% (inactive) | 84.7% |
| CC(=O)c1ccc(OC(NC(=O)Cc2ccccc2)C(Cl)(Cl)Cl)cc1 (stereo not given) | 6.45% (inactive) | 137% |
| O=C(CN1CCCC1=O)NCCc1ccccc1 | -2.56% (inactive) | 176% |
| C[N+]1(C)CCOC(O)(c2ccc(-c3ccc(C4(O)C[N+](C)(C)CCO4)cc3)cc2)C1 (stereo not given) | -9.52% (inactive) | 86.4% |
| CCOCCc1c(O)[nH]c(=S)[nH]c1=O | 0% (inactive) | 137% |
| CCOC(=O)c1c(-c2ccccc2)oc2ccc(OC(=O)N(C)C)cc12 | -72.7% (inactive) | 171% |
| O=[N+]([O-])c1ccc(C2C3C(c4ccccc4)=NC4(CCCCC4)N32)cc1 (stereo not given) | -4.54% (inactive) | 112% |
| CC[N+]1(C)CCCC(OC(=O)C(O)(c2ccccc2)c2ccccc2)C1 (stereo not given) | 295% (active) | 82% |
| CC(=O)c1c(O)n(C2CCCCCC2)c(=O)[nH]c1=O | 146% (active) | 160% |
| CC1=CC(=Cc2sc3ccccc3[n+]2C)C=C(C)O1 | 456% (active) | 88.8% |
| O=C(COC(=O)c1ccccc1)Nc1ccc(Cl)cc1C(=O)c1ccccc1 | -3.33% (inactive) | 106% |
